# Most compounds without a hit are left out; they make up all but 1.8% or so of the library.
# CHRM5 PAM: positive allosteric modulators of human muscarinic M5 receptor; P08912; CHO-K1 hM5, Fluo-8 calcium, ACh EC20 PAM; 0% = ACh EC20, 100% = ACh EC100; activation, % at 3 µM; hit rate 0.3% among 360,000;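 active = activation above the run cutoff, the mean activation of all test compounds plus 3 SD, cut at about 18% in these data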
#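 System: CHO-K1 hM5 cells. Reagent: acetylcholine, EC20 level. Compound dosing: single dose, 3 µM nominal final test concentration. Timing: Post-acetylcholine fluorescence recording 140 s. Detection: Fluo-8 calcium fluorescence. Read-out: % activation, ACh-normalized. Benchmarks: ACh EC20 and EC100 wells. Repeats: singlicate, one well per test compound.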
# CHRM4 agonist: CHRM4 agonism in calcium assay. hit rate 0.14% among 360,000. activation, % at 3 µM. CHO-K1 hM4/Gqi5, Fluo-8 calcium fluorescence; vehicle 0%, full acetylcholine response 100%. AID 624127;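 active = activation above the run mean over all test wells plus 3 SD, cut at about 32% in these data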;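 note: peak over basal fluorescence ratio per well then scaled between controls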
# Target sequence (P08173 whole entry, looked up): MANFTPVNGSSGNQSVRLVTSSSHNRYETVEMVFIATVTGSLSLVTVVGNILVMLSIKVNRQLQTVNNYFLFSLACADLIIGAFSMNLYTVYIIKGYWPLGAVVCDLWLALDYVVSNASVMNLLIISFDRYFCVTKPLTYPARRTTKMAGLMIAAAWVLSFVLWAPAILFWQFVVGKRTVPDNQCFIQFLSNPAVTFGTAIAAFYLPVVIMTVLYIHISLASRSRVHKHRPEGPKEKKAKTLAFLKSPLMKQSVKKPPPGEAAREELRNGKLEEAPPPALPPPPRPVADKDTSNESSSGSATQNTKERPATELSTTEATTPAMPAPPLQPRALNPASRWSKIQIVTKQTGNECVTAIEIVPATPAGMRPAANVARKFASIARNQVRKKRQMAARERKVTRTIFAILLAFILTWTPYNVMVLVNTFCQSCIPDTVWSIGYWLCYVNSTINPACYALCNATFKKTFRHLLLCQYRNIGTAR
# M5 antag: antagonists of human muscarinic M5 receptor (CHRM5) | CHO-hM5 cells, Fluo-8 calcium fluorescence, ACh EC80 | AID 624040 | inhibition, % at 3 µM | hit rate 0.59% among 360,000;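 active = inhibition above a per-plate cutoff, the mean of that plate's test compounds plus 3 SD, cut at about 27% in these data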
# CHRM4 PAM: positive allosteric modulators of human muscarinic M4 receptor; hit rate 0.4% among 360,000; activation, % at 3 µM; AID 624126; CHO-K1 hM4/Gqi5, Fluo-8 calcium fluorescence, ACh EC20; 0% = ACh EC20, 100% = maximal ACh; P08173;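 active = activation above its plate's cutoff, the mean activation of sample wells plus 3 SD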
# CHRM5 agonist: CHRM5 agonism in calcium assay; P08912; CHO-K1 hM5 cells, Fluo-8 calcium fluorescence; 0% DMSO wells, 100% maximal acetylcholine response; activation, % at 3 µM; hit rate 0.19% among 360,000; AID 624037;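 active = activation above the run's mean over test compounds plus 3 SD, cut at about 23% in these data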;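 note: signal is peak over basal fluorescence ratio across the kinetic read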
# CHRM4 antagonist: blocks acetylcholine activation of human M4 receptor; P08173; CHO-hM4 cells, ACh EC80, Fluo-8 calcium fluorescence; inhibition, % at 3 µM; hit rate 0.73% among 360,000;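 active = inhibition above its plate's cutoff, the mean inhibition of sample wells plus 3 SD, cut at about 27% in these data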
# Hits are given with their value; – = inactive; ! = not active in a repeat.
SMILES,CHRM5 PAM,CHRM4 agonist,M5 antag,CHRM4 PAM,CHRM5 agonist,CHRM4 antagonist
C#CCOCCOCCOCCNc1nc(N2CCN(C(=O)CCCCCCCCCCNC(=O)[C@@H](CCC(=O)O)n3cc(CCCCCN)nn3)CC2)nc(N2CCN(C(=O)CCCCCCCCCCNC(=O)[C@H](CCCCN)n3cc(C[C@@H](C)CC)nn3)CC2)n1,–,33,–,–,–,–
CC(CCc1ccc(O)cc1)NC(c1ccccc1)c1ccc(Cl)cc1 (configuration not stated),–,–,–,–,–,–
Cc1ccc(S(=O)(=O)Nc2cccc3ncccc23)s1,–,–,–,–,–,28
COc1ccc(C(=O)/C(=C\c2ccco2)N2C=CC=CC2=C(C#N)C#N)cc1,–,–,–,–,–,–
CC(C)n1cnc2c(N(C)c3ccccc3)nc(N(CCN(C)C)Cc3ccccc3)nc21,–,–,34,–,–,–
Cc1ccnc(NC(=O)CCNC(=O)c2ccccc2Cl)c1,–,–,–,21.4,–,–
CN(C(=O)CSc1nccc(=O)[nH]1)C1CCCCC1,–,–,–,22,–,–
CC(C)Oc1ccc(CN2CCC2(C)C(=O)Nc2cccc3cccnc23)cc1 (configuration not stated),–,–,–,–,–,–
CC(C)c1ccc(NC(=O)C2(C)Cc3c(-c4cccc(C(F)(F)F)c4)ccnc3O2)cc1 (configuration not stated),–,–,–,–,–,–
O=[N+]([O-])c1c(NCCCO)cc(Sc2nc3ccccc3s2)c2nonc12,–,–,32.1,–,–,74.9
CC(C)NC(=O)N(C)C[C@H]1OCCCC[C@@H](C)Oc2ccc(N(C)C)cc2C(=O)N([C@H](C)CO)C[C@@H]1C,–,–,–,–,–,–
CN(C)CCCC1(O)c2ccccc2CCc2ccccc21,–,–,–,–,–,–
COc1cc(Cn2c3ccc(NC(=S)NCc4ccc(C)cc4)cc3c(=O)n2C)ccc1F,–,–,–,–,–,–
O=C(NN1C(=O)C2C(c3ccccc3)C=CC(c3ccccc3)C2C1=O)c1cccc(Br)c1 (configuration not stated),–,–,37,–,–,–
CCCCc1c(-c2ccccc2)ncn1CCc1ccccc1OC,–,–,–,–,–,–
COCCNC(=O)C1(C)CCCN(C(=O)Cc2ccc3ccccc3c2)C1 (configuration not stated),–,–,–,17.3,–,–
CCc1c(-c2ccc(OC)cc2)ncn1Cc1cccc(-c2ccccc2)c1,–,–,–,–,–,–
C(=C\c1ccccc1)/CN1CCN(C(c2cccs2)c2nnnn2-c2ccc3c(c2)OCCO3)CC1 (configuration not stated),–,–,70,–,–,29
Cc1ccc(C(=O)c2cc([N+](=O)[O-])ccc2N2CCN(C)CC2)cc1,–,–,–,–,–,–
Cc1c(O)cccc1C(=O)N[C@@H](CSc1ccccc1)[C@H](O)CN1C[C@H]2CCCC[C@H]2C[C@H]1C(=O)NC(C)(C)C,–,44!,85!,–,98!,–
c1ccc(CCn2nnc3ccccc32)cc1,–,–,–,–,–,–
CCCCCCCCCCCC1N=C(N)NC(CCCO)=C1C(=O)OC (configuration not stated),–,–,–,–,–,–
COC(=O)[C@]12CCCCC=C1N(Cc1cccc3ccccc13)C(=O)[C@H](CC(=O)NCCC(C)C)C2,–,–,–,–,–,–
Cc1c(Cl)cccc1NC(=O)CNc1cccc(C(F)(F)F)c1,–,–,–,–,–,–
CN1CCN(C(CNS(=O)(=O)c2ccc(Br)cc2)c2ccc3c(c2)OCO3)CC1 (configuration not stated),–,–,27,–,–,–
SMILES,CHRM5 PAM,CHRM4 agonist,M5 antag,CHRM4 PAM,CHRM5 agonist,CHRM4 antagonist
CC(C)(C)N1C(=O)c2ccccc2NC(=O)C1C(=O)NCc1ccco1 (configuration not stated),–,–,–,–,–,–
Cn1nc(C(C)(C)C)cc1NC(=O)Nc1cc(Cl)cc(Cl)c1,–,–,34,–,–,–
Cc1cc(NC(=O)c2cccnc2)ccc1NC(=O)c1cc2ccccc2o1,–,33.0,–,–,–,–
COc1ccc(-c2sc(Nc3ccccc3)n[n+]2-c2ccc(F)cc2)cc1Br,–,–,–,–,–,–
COC(=O)C1C(=O)N(S(=O)(=O)c2ccc([N+](=O)[O-])cc2)c2ccccc21 (configuration not stated),–,–,–,–,–,–
CCOC(=O)c1[nH]cnc1C(=O)N1CCN(C(=O)OC(C)(C)C)CC1,–,–,–,24,–,–
CC1(C(O)(C#CC[N+]2(C)CCCCC2)c2ccccc2)CCCC1 (configuration not stated),–,–,99.5,–,–,98.8
O=C(c1cccc(S(=O)(=O)N2CCOCC2)c1)N1CCN(C/C=C/c2ccccc2)CC1,–,–,39,–,–,–
Cc1ccc(-c2cnc(C(O)c3cccc(Cl)c3)[nH]2)cc1 (configuration not stated),–,–,–,–,–,–
CC1(C(=O)Nc2ccc3[nH]ncc3c2)CCN1C(=O)Cc1ccc(-c2ccccc2)cc1 (configuration not stated),–,–,–,–,–,–
Cn1c2c(c(=O)n(C)c1=O)CS(=O)c1ccccc1N2 (configuration not stated),–,–,–,–,–,–
COc1ccc(CNC(=O)C[C@@H]2C=C[C@@H](NS(=O)(=O)c3cccc(OC)c3)[C@@H](CO)O2)cc1,–,–,–,–,–,–
CCOC(=O)C1(C)CCCN1C(=O)c1sccc1C (configuration not stated),–,–,–,–,–,–
O=S1(=O)CC(N2CCN(CC3CC3)CC2)CN1C1CCCCC1 (configuration not stated),–,–,–,–,–,–
COc1ccccc1CCNC(=O)CCn1c(=O)oc2ccccc21,–,–,–,–,–,–
Cn1c(=O)c2c(nc(N/N=C/c3ccncc3)n2Cc2ccccc2)n(C)c1=O,21,–,–,–,–,–
FC(F)Oc1ccc(NC(=S)NCc2ccccc2)cc1Cl,–,–,33,–,–,–
O=S(=O)(Nc1cccc2ncccc12)c1cccs1,–,–,–,–,–,37
Cc1ccc(N(Cc2cc(=O)[nH]c3ccccc23)C(=O)C(C)C)c(C)c1,–,–,–,–,–,46
Cc1ccc(Cn2cccc(NC(=O)NC3CCCCC3)c2=O)cc1,34,–,–,–,–,–
CCC(C(=O)NC(C)(C)C)n1c(-c2ccc3c(c2)OCO3)nc2ccccc21 (configuration not stated),–,–,–,–,–,–
NC(=O)C1CC(=O)N(c2ccc(OCc3ccc(Cl)c(Cl)c3)cc2)C1 (configuration not stated),–,–,28,–,–,–
CCCCNc1nnc(CCn2nc(C)c(Br)c2C)s1,–,–,–,–,–,–
CCOC(=O)c1ccc(N2C(=O)CC(Nc3ccc(O)cc3)C2=O)cc1 (configuration not stated),–,–,–,–,–,–

# Source: PubChem
